This passage reports Kd results from publication PMC6315297 (AIDS (London, England), 2013).

The assay has as its target HLA-A*68:02 (Homo sapiens, UniProt P04439, A269V/D140Y/D185E/E176V/E277Q/E87N/F33Y/G231S/I121R/I166T/I218V/L180W/L300P/L318F/N151K/P208A/P217A/Q86R/R138H/R169H/S129P/T345S/V36M). Description: HLA peptide binding assay. In outline: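 Recombinant biotinylated HLA-A*68:02 heavy chain diluted to 2 nM in a mix of 30 nM β2m and peptide, folded 48 h at 18°C. Folded complexes detected by AlphaScreen with streptavidin donor beads and acceptor beads carrying the conformation-dependent anti-HLA-I antibody W6/32. Beads at final 5 μg/mL, incubated overnight at 18°C. Plates equilibrated to reader temperature 1 h before reading.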

Peptide text beside a SMILES is read from it.

For the molecule `CC(C)[C@H](NC(=O)[C@H](Cc1ccc(O)cc1)NC(=O)[C@H](Cc1ccccc1)NC(=O)[C@@H](NC(=O)[C@@H](N)CCC(=O)O)[C@@H](C)O)C(=O)N[C@@H](CC(=O)O)C(=O)NCC(=O)N[C@@H](C)C(=O)O` [ETFYVDGA] (H-ETFYVDGA-OH), the Kd (commonly a measure of binding affinity in units of concentration) is 2 nM.
